# Results published in ChEMBL document CHEMBL4513216, “Probing the Open Global Health Chemical Diversity Library for Multistage-Active Starting Points for Next-Generation Antimalarials” (ACS Infect Dis, 2020).
# Assay: Toxicity liver stage against HepG2, at 10uM
# Format: cell-based
# Set-up: test concentration 10 uM, cell line HepG2-A16-CD81EGFP
# Settings: human, HepG2-A16-CD81EGFP cells; read-out: INHIBITION
# How it was run: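 Uninfected HepG2-A16-CD81EGFP cells, 3 × 10^3 per well, 1536-well, plated on prespotted compound at 10 μM final, parasite-free screening media added to match infected plates; puromycin 10 μM positive, DMSO 0.5% negative; run in parallel with 48 h PbLuc assay at 37 °C, 5% CO2; viability by CellTiter-Glo luminescence, normalized to controls.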
row,SMILES,cytotoxicity at 10 µM
1,COc1ccc(Cl)cc1CN(C)C(=O)CN1C(=O)CCC1C (stereo not given),0.277%
2,Cc1ccc(CN2CCCn3c(nc(CN4CCCC4)cc3=O)C2)s1,-0.207%
3,O=C(CCc1ccc(Cl)cc1)N1CCC(O)(C(F)(F)F)C1 (stereo not given),1.16%
4,Cc1cc(C)n(C2CCCN(C(=O)CCOc3cccc(F)c3)C2)n1 (stereo not given),-5.56%
5,Cc1ccc(NC2CCN(C(=O)COCC3CC3)CC2)nn1,0.132%
6,Cc1nc(NC(=O)C2(C)CN(C)CCO2)sc1C (stereo not given),2.44%
7,CC(C)OCCCN(Cc1cnn(C)c1)Cc1ccccn1,1.24%
8,Cn1c(=O)c2cc(C(=O)NCCOc3ccccc3)ccc2n(C)c1=O,-4.69%
9,CSc1nccc(N2CCN(C)C3(CCNC(=O)CC3)C2)n1 (stereo not given),18.7%
10,Cc1ccsc1CN(C)c1cc(N2CCOCC2)ncn1,-0.33%
11,Cc1cnn(CC2CN(Cc3nc(-c4ccco4)no3)CCO2)c1 (stereo not given),-20.3%
12,CCCC1(CO)CCCN(Cc2nccs2)C1 (stereo not given),1.41%
13,O=C(c1cnc2ccc(Cl)cc2c1NCc1ccco1)N1CCCCC1,4.38%
14,COc1ccccc1C(O)CNC(=O)NCc1csc(C)n1 (stereo not given),-5.34%
15,Cc1cc(C)n(C2CN(Cc3nc4cc(Cl)ccc4n3C)C2)n1,-2.35%
16,CC(C)CNC(=O)CSC1CCc2ccccc2NC1=O (stereo not given),-2.38%
17,CC(C)NC(=O)CC(C)NC(=O)N(C)Cc1cc(Cl)cn1C (stereo not given),-0.414%
18,Cn1ccc(C(=O)N2CCN(CCc3ccccc3)CC2)cc1=O,5.8%
19,c1ccc(-c2cnc3n2CCNC32CCNCC2)cc1,-2.2%
20,CC(=O)N1CCN(C(=O)CNc2ccc3sccc3c2)CC1,0.335%
21,Cc1ccnc(C2CCN(C(=O)CCn3ncc4ccccc43)C2)n1 (stereo not given),-22.3%
22,COCCC1(C(=O)O)CCCN(CCc2ccccc2)C1 (stereo not given),10.6%
23,O=C(COc1cccc(F)c1)N1CCCCC1c1ccn2ccnc2n1 (stereo not given),-6.11%
24,CCN(Cc1ccncc1)C1CCCN(C/C=C/c2ccc(F)cc2)C1 (stereo not given),6.61%
25,O=C(NC[C@]12COC[C@H]1CN(Cc1cccnc1)C2)C1CCC1,-105%
26,CCC[C@H]1CN(S(=O)(=O)c2ccc(-c3c(C)noc3C)s2)C[C@@H]1N,8.4%
27,CC(C)N1CC[C@H](c2nc3ccc(C(F)(F)F)cc3[nH]2)C1,-2.07%
28,CC(=O)N1CC(=O)N(c2ccccc2)CC12CCN(Cc1ccsc1)C2 (stereo not given),13.4%

row,SMILES,cytotoxicity at 10 µM
1,CN1C[C@H](NC(=O)c2cscn2)[C@@H]2OCCC[C@@H]21,-112%
2,COc1cccc(OCCNC(=O)CN2CCN(C)CC2C)c1 (stereo not given),-2.5%
3,CN(C)C(=O)N1Cc2ncn(C)c2C(COCC2CCOCC2)C1 (stereo not given),-69.9%
4,O=C(N[C@@H]1CN(CCc2ccc(F)cc2)C[C@H]1O)c1cscn1,-3.08%
5,O=C(CCc1nccs1)N1CCN(c2ccc(Cl)cn2)CC1,0.665%
6,CC(C)N(Cc1ccc(C#N)cc1)C(=O)Nc1ccccn1,-0.518%
7,CNc1cc(C2CCCN2Cc2ccc(OCC(=O)O)cc2)ccn1 (stereo not given),-21.9%
8,Cn1c(=O)n(C)c2cc(NS(=O)(=O)Cc3cccc(F)c3)ccc21,6.37%
9,Cc1ncc(CN(C)CCO)c2cc(C(=O)c3ccc(Br)cc3)oc12,-0.227%
10,Cc1cc(C(F)F)nn1C(C)C(=O)NCc1nccn1C (stereo not given),4.86%
11,CC(C)c1cc(NC(=O)c2ccc(NC3CC3)nc2)[nH]n1,-8.9%
12,CCC(C)C(=O)Nc1ccc(CCN2CCOCC2)cc1 (stereo not given),-0.578%
13,CN(Cc1noc(C2CC2)n1)C1CCN(CCc2cnn(C)c2)C1 (stereo not given),-0.222%
14,COCCN(CCOC)c1ncc(C#N)cc1Cl,2.8%
15,Cn1cc(C(=O)NCC2CCN(C(=O)NC3CCCCC3)CC2)cn1,-4.92%
16,CCc1cc(NCCN2CCNC2=O)n2nccc2n1,-3.04%
17,Cc1cc(-c2cnc(NCc3cccnc3)nc2C(C)C)on1,19.2%
18,Cc1nnc(N2CCO[C@H]3[C@@H](OCc4ccccn4)CC[C@@H]32)s1,12.2%
19,CN(C)S(=O)(=O)NCC(O)c1cc2ccccc2s1 (stereo not given),-13.2%
20,CCOc1ccccc1OC1CCN(C(=O)c2cnns2)CC1,-3.14%
21,Cc1cnc(N2CC[C@@H]3O[C@@H](COCC(=O)N(C)C)CC[C@@H]32)nc1,0.0508%
22,CCC(NC(=O)CCCNC(=O)OC)c1cc(F)ccc1F (stereo not given),-2.34%
23,Cc1nc(N2CCC(C(O)c3nccn3C)CC2)c2nc(C)oc2n1 (stereo not given),-2.22%
24,CN(C(=O)c1cccc(C(=O)NCC(F)(F)F)c1)c1ccccc1,-14.8%
25,CCOCCN1CCN(Cc2nnc(C3CC3)o2)CC1,1.95%
26,O=C(c1ccnnc1)N1CCC2(CC1)CC(N1CCOCC1)C2,6.97%
27,Cc1cccc(-c2nnn3c2COC(CNS(=O)(=O)C2CC2)C3)c1 (stereo not given),-110%
